Test results published in PMC5280578 (Journal of neurosurgery, 2016).
Values joined by “and” are separate entries in the source; they are usually repeats but may differ in a detail not shown here. Identical values can stand only once. Like-named read-outs stand apart in the source and are kept apart here.

Legend:
U87-MG cells [1] = details: in vitro; cited from earlier work
GBM flank xenografts = details: ISA27 alone; cited from earlier work
[2] = rats; administration for 10 days; effects reversible; cited from earlier work
[3] = monkeys; administration for 10 days; effects reversible; cited from earlier work
[4] = test system: GBM10 intracranial tumors; assay: Survival in orthotopic intracranial GBM10 xenograft model; type: in vivo, NSG mice
GBM10 flank tumors = assay: Western blot analysis of GBM10 flank tumor lysates; type: in vivo, NSG mice; details: 66 mg/kg TMZ, 100 mg/kg nutlin3a, 3 consecutive days; for MDM2 and p53 levels in tumors: 2 hours after last dose
Summary of the method: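 NSG mice received 5 × 10^6 GBM10 cells in the right flank. At approximately 200 mm3, mice were dosed orally for 3 consecutive days with vehicle, 66 mg/kg TMZ, 100 mg/kg nutlin3a (methylcellulose/Tween 80), or the combination. Tumors were harvested 2 h after the last dose. Lysates were made in RIPA buffer with protease/phosphatase inhibitors, run on 4–20% SDS-PAGE, and transferred to nitrocellulose. Detection was by HRP-chemiluminescence, with densitometry normalized to loading control.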

U87-MG cells [5] = assay: Western blot analysis of target proteins and cell cycle markers; type: cell-based, human
Summary of the method: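 U87-MG cells were treated with vehicle, 25 μM TMZ, 5 μM nutlin3a, or the combination for 24 h or 72 h. RIPA lysates were resolved on 4–20% SDS-PAGE and transferred to nitrocellulose. Primary antibodies were used at 1:1000 and HRP secondaries at 1:5000, with chemiluminescent film detection. Densitometry was normalized to loading control and expressed relative to vehicle. Six independent experiments at 24 h; two at 72 h.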

U87-MG flank xenografts = assay: Efficacy in ectopic U87-MG flank xenografts; type: in vivo, NSG mice; details: 5 mg/kg TMZ, 100 mg/kg nutlin3; 2 treatment cycles
Summary of the method: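 NSG mice received 4 × 10^6 U87-MG cells in the right flank. At approximately 150 mm3, tumor-bearing mice were randomized into cohorts of 6–8. Dosing was oral: vehicle, 5 mg/kg TMZ, 100 mg/kg racemic nutlin3, or the combination, for 2 treatment cycles. Caliper measurements were taken twice weekly, and volume = (α2 × β)/2 (α shorter, β longer dimension). Data are mean ± SEM.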

[6] = type: in vivo, NSG mice; details: peripheral blood, three cycles
[7] = Pharmacokinetic analysis of nutlin3 in NSG mice; type: in vivo
Summary of the method: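 Racemic nutlin3 was given orally to NSG mice. Plasma was collected, flash-frozen and kept at −80°C. Drug was recovered by liquid-liquid extraction and quantified by HPLC-MS/MS (API 4000) to derive pharmacokinetic parameters.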

[8] = Nutlin3 concentration in U87-MG flank xenografts; type: in vivo, NSG mice; details: 4 hours postadministration
Summary of the method: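 Tumors from NSG mice bearing U87-MG flank xenografts were collected 4 h after oral nutlin3 dosing. A vehicle-treated tumor served as background control. Samples were flash-frozen and stored at −80°C. Nutlin3 was recovered by liquid-liquid extraction and quantified by HPLC-MS/MS (API 4000), with caylin as internal standard. Two tumor samples were analyzed.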

[9] = Nutlin3a concentrations in normal brain and intracranial tumor tissue; type: in vivo, NSG mice; details: 100 mg/kg nutlin3a; 4 hours
Summary of the method: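 NSG mice carried GBM10, GBM43 or SK28 melanoma cells implanted stereotactically in the right cerebral hemisphere. At 21 days post-implantation, mice received 100 mg/kg nutlin3a orally; tumor-free mice were dosed likewise. After 4 h, plasma and brains were collected and the tumor area was excised. Samples were frozen at −80°C, extracted by liquid-liquid extraction, and assayed by HPLC-MS/MS. Each point is one mouse.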

GBM10 cells [10] = assay: Wound-healing assay; type: cell-based, human; details: 25 μM TMZ, 10 μM nutlin3a; 12 hours
Summary of the method: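 GBM10 monolayers at 80–90% confluence were scratched with a pipette tip. Debris was washed off with medium, cells were rinsed in serum-free DMEM, and the gap was photographed at hour 0. Cells were then cultured in DMEM with 10% FBS containing vehicle, 25 μM TMZ, 10 μM nutlin3a, or the combination for 12 h. The marked gap was imaged every 2 h and its width measured. Three repeats.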

[11] = Dose-response curves of nutlin enantiomers; details: nutlin3a vs nutlin3b; data not shown
[12] = murine bone marrow; cited from earlier work
GBM10 cells [13] = assay: Western blot analysis of target proteins and cell cycle markers; type: cell-based, human
Summary of the method: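 Cultured GBM10 cells were treated with vehicle, 25 μM TMZ, 10 μM nutlin3a, or the combination for 72 h (cell-cycle markers). A second set received 200 μM TMZ plus 2 μM nutlin3a for 24, 48 or 72 h. RIPA lysates were run on 4–20% SDS-PAGE and transferred to nitrocellulose. Primary antibodies were used at 1:1000 and HRP secondaries at 1:5000, with chemiluminescent detection. Densitometry was normalized to loading control relative to vehicle (24 h: 3 independent experiments).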

GBM10 cells [14] = assay: Matrigel invasion assay; type: cell-based, human; details: 25 μM TMZ, 10 μM nutlin3a; 8 hours
U87-MG cells [15] = assay: Apoptosis assay; type: cell-based, human; details: 25 μM TMZ, 1.25 or 5 μM nutlin3a; Day 5 posttreatment
Summary of the method: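 U87-MG cells were treated with vehicle, 25 μM TMZ, 1.25 or 5 μM nutlin3a (DMSO stock diluted in medium), or TMZ/nutlin3a combinations. TMZ was dissolved in PBS or medium and used immediately. On Day 5 post-treatment, cells were stained with Annexin V-FITC and 7-AAD. Early apoptotic and late apoptotic/necrotic fractions were quantified by flow cytometry.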

[16] = 25 μM TMZ, 5 μM nutlin3a, 24 hours

In the case of `O=C1[C@@H]2CS[C@@]3(C(=O)Nc4ccccc43)N2C(=O)N1Cc1ccc(Cl)cc1` [ISA27], the “Interaction with TMZ to kill U87-MG cells” value (U87-MG cells [1]) is given as “synergized” and the “Growth of GBM flank xenografts” value (GBM flank xenografts) is given as “inhibited growth”.

For `CCOc1cc(C(C)(C)C)ccc1C1=N[C@@](C)(c2ccc(Cl)cc2)[C@@](C)(c2ccc(Cl)cc2)N1C(=O)N1CCN(CCCS(C)(=O)=O)CC1` [RG7112], the Platelet production [2] is given as “decreased platelet production” and the Platelet production [3] is given as “decreased platelet production”.

In the case of `Cn1nnc2c(C(N)=O)ncn2c1=O` [TMZ, temozolomide], the “Survival compared with vehicle or nutlin3a” value ([4]; 66 mg/kg TMZ once daily, 100 mg/kg nutlin3a, 2 cycles, p < 0.05) is reported as “significantly increased”, the “Increase in survival compared with vehicle-treated mice” value ([4]; three 5-day cycles) is reported as “approximately 13%” and the “p53 (S15) levels in tumors” value (GBM10 flank tumors) is reported as “increased”. The “MDM2 and p53 levels in tumors” value (GBM10 flank tumors) was “increased”, the “Levels of total p53, p53 (S15) and MDM2” value (U87-MG cells [5]; [16]) was “increased” and the APE1 level (U87-MG cells [5]; 72 hours) was “decreased”. For the same molecule, the “Tumor growth / tumor volume compared with vehicle” value (U87-MG flank xenografts) was “significant decrease in tumor volume”, the “White and red blood cell counts compared with vehicle-treated mice” value ([6]; Day 30 and Day 43) was “significant decrease” and the Platelets ([6]; Day 30 only) was “significantly decreased”.

For `COc1ccc(C2=N[C@@H](c3ccc(Cl)cc3)[C@@H](c3ccc(Cl)cc3)N2C(=O)N2CCNC(=O)C2)c(OC(C)C)c1` [nutlin3], the Cmax ([7]; NSG, mouse, in vivo, po) was 20400 ng/mL and 37 µM, the Tmax ([7]; NSG, mouse, in vivo, po) was 1 h and the Vd/F ([7]; NSG, mouse, in vivo, po) was 0.113 L. For the same molecule, the half-life ([7]; NSG, mouse, in vivo, po) was 270 min, the Cl/F ([7]; racemic nutlin3, NSG mice) was 0.29 mL/min and the “Tumor growth / tumor volume compared with vehicle” value (U87-MG flank xenografts) was “significantly slowed tumor growth”. The “Nutlin3 in U87-MG flank xenografts” value [8] was “detected”.

For `COc1ccc(C2=N[C@@H](c3ccc(Cl)cc3)[C@@H](c3ccc(Cl)cc3)N2C(=O)N2CCNC(=O)C2)c(OC(C)C)c1` [nutlin3a], the “Survival of mice with intracranial GBM tumors, single agent” value ([4]; 100 mg/kg nutlin3a twice daily, 2 consecutive 5-day cycles) was “did not increase survival”, the “Nutlin3a levels in brain tumor tissues versus normal brain tissue” value [9] was “higher levels” and the “MDM2 and p53 levels in tumors” value (GBM10 flank tumors) was “increased”. The GBM10 migration (GBM10 cells [10]) was “significantly inhibited”, the “Cell cycle arrest by cell cycle–specific markers (pRb S780, pHH3, TopoIIα)” value (U87-MG cells [5]; 5 μM nutlin3a, 25 μM TMZ, 72 hours) was “arrested in G0/G1” and the “Levels of total p53, p53 (S15) and MDM2” value (U87-MG cells [5]; [16]) was “increased”. For the same molecule, the p21 levels (U87-MG cells [5]; [16]) was “increased”, the APE1 level (U87-MG cells [5]; 72 hours) was “decreased” and the “Relative potency of enantiomers” value [11] was “more potent enantiomer”. The “Nutlin3a detected in bone marrow” value [12] was “low levels”, the “Cell cycle arrest by cell cycle–specific markers (pRb S780, pHH3, TopoIIα)” value (GBM10 cells [13]; 10 μM nutlin3a, 25 μM TMZ, 72 hours) was “arrested in G0/G1” and the “MDM2 and p21 levels” value (GBM10 cells [13]; 200 μM TMZ, 2 μM nutlin3a, 24 hours) was “significantly increased”. For the same molecule, the GBM10 invasion (GBM10 cells [14]) was “significantly inhibited” and the “Early and late apoptotic/necrotic cells compared with control or TMZ alone” value (U87-MG cells [15]) was “significant increases”.
